In the M2OR odorant receptor database:

Columns and labels:
Details in all cases: stereoisomer not certain
[1] = target: T1, UniProt A2ATE5
T1 sequence (whole entry): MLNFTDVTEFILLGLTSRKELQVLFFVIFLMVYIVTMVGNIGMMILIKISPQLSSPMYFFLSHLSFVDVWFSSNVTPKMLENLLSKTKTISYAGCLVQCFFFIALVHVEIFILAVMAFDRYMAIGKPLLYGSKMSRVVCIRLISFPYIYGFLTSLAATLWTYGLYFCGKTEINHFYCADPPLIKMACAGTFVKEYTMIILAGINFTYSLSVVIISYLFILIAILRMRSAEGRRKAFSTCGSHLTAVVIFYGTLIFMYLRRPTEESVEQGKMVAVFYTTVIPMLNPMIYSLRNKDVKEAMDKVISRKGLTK
Method in brief: (§1)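 Values were gathered from published papers (main text and supplementary material), with extra details requested from the original authors when needed, and checked for typos and inconsistencies. Each receptor–molecule pair is called responsive (active) if the original authors judged the measured signal statistically different from baseline, and non-responsive (inactive) otherwise. Assay methods varied by source, often transient mammalian cell-line luciferase assays. Recorded details include cell line, G-protein, co-transfected protein and tags.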

[2] = target: T2, UniProt A2AVB0
T2 sequence (whole entry): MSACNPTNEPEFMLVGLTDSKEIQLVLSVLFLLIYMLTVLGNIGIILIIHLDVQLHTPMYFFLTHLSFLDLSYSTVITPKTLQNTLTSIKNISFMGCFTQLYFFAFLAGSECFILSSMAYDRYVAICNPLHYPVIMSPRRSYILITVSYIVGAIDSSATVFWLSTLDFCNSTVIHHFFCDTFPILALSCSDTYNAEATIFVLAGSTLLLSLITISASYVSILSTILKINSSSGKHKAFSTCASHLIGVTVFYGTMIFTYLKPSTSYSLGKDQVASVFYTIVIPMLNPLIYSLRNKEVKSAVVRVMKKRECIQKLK
Method in brief: as §1

[3] = target: T3, UniProt E1BM68
T3 sequence (whole entry): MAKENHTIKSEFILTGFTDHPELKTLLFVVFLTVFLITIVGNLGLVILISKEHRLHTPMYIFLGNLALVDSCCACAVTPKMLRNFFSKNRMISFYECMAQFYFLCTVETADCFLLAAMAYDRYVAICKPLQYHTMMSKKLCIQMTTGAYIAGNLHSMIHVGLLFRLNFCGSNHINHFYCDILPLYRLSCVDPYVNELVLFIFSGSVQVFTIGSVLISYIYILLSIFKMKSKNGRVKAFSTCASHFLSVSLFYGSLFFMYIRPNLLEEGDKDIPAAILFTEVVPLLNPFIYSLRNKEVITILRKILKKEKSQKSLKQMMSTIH
Method in brief: as §1

[4] = target: T4, UniProt E9PVX1
T4 sequence (whole entry): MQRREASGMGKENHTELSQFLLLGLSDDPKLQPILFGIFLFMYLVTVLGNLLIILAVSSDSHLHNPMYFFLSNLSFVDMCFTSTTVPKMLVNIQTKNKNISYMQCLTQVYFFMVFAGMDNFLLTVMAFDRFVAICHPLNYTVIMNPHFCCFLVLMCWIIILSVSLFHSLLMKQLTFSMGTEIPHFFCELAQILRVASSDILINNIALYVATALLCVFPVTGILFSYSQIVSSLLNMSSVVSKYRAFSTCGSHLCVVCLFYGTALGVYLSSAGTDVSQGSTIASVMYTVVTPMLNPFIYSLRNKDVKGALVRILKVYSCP
Method in brief: as §1

[5] = target: T5, UniProt E9PZ66
T5 sequence (whole entry): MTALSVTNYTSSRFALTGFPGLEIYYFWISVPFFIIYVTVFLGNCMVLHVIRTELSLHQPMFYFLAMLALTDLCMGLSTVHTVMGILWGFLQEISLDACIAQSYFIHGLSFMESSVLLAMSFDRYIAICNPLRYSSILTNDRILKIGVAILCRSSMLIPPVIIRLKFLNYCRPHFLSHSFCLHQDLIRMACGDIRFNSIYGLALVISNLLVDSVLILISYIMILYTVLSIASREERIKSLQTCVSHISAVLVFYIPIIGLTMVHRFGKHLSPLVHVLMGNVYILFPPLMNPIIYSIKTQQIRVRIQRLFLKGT
Method in brief: as §1

[6] = target: T6, UniProt E9Q4X7
T6 sequence (whole entry): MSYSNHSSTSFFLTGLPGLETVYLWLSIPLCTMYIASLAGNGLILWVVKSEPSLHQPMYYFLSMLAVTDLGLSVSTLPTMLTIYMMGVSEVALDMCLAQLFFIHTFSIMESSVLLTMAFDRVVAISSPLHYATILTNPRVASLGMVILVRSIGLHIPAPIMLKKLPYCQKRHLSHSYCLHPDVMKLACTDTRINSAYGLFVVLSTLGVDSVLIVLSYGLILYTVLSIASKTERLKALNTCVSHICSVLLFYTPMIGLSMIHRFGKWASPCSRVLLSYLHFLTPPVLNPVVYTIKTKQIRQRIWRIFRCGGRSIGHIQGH
Method in brief: as §1

[7] = target: T7, UniProt E9Q546
T7 sequence (whole entry): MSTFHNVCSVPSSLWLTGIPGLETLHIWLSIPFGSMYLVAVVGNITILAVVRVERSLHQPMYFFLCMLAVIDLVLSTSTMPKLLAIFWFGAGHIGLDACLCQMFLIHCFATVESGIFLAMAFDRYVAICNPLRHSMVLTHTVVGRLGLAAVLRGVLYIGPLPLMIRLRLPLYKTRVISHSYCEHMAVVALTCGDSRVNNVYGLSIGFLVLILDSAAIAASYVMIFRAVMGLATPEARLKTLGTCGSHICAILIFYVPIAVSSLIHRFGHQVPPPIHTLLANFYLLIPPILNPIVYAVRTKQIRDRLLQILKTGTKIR
Method in brief: as §1

[8] = target: T8, UniProt E9Q6Z7
T8 sequence (whole entry): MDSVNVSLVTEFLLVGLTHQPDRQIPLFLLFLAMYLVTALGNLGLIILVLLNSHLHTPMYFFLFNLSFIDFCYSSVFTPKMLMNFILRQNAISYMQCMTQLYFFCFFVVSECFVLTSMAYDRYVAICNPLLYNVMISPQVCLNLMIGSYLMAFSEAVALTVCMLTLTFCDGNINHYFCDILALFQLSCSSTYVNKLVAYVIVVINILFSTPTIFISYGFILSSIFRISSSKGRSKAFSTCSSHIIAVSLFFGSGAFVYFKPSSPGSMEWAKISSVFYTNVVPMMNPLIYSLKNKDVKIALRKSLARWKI
Method in brief: as §1

[9] = target: T9, UniProt E9QAT7
T9 sequence (whole entry): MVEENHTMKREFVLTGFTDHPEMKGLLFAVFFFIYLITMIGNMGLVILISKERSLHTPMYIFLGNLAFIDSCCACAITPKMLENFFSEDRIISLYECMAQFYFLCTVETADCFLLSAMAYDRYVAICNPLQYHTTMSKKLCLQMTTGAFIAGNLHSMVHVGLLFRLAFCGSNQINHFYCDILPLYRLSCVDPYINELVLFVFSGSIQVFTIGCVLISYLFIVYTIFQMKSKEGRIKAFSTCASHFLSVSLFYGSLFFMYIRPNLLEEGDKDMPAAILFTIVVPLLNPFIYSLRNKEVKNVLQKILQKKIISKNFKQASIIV
Method in brief: as §1

[10] = target: T10, UniProt E9PX47
T10 sequence (whole entry): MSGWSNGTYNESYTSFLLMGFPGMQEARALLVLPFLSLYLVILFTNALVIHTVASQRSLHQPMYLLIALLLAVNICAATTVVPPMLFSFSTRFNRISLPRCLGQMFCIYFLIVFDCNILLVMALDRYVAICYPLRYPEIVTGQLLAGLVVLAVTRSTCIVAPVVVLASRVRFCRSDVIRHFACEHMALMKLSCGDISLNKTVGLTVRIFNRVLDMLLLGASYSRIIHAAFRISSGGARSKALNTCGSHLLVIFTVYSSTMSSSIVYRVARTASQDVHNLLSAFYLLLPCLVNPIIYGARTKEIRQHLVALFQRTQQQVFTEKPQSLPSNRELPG
Method in brief: as §1

[11] = target: T11, UniProt E9PXN3
T11 sequence (whole entry): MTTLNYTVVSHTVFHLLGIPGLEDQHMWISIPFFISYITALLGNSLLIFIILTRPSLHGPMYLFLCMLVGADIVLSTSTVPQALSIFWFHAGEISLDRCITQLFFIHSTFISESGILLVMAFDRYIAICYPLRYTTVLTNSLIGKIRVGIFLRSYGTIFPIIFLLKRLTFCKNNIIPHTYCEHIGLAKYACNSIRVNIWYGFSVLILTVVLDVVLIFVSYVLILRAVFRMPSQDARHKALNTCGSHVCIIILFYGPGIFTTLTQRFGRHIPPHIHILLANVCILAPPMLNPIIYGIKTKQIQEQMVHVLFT
Method in brief: as §1

[12] = target: T12, UniProt A2AVB5
T12 sequence (whole entry): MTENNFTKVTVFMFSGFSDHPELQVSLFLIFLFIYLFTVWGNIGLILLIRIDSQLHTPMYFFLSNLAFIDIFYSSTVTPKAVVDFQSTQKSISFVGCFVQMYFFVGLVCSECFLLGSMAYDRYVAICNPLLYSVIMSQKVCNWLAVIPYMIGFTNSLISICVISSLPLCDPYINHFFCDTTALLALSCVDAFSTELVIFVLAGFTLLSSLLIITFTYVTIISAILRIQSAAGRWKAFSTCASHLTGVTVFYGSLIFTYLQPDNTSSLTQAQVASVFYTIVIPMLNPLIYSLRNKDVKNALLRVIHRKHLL
Method in brief: as §1

[13] = target: T13, UniProt B2RVX8
T13 sequence (whole entry): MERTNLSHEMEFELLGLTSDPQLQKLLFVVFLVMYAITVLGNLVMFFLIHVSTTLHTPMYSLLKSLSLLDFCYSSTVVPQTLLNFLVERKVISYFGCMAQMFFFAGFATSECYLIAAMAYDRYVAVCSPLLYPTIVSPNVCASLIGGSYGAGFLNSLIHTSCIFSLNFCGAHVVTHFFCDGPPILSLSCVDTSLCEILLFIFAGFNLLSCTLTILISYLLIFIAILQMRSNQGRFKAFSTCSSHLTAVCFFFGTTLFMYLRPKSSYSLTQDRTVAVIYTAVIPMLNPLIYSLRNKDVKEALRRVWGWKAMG
Method in brief: as §1

[14] = target: T14, UniProt K7N609
T14 sequence (whole entry): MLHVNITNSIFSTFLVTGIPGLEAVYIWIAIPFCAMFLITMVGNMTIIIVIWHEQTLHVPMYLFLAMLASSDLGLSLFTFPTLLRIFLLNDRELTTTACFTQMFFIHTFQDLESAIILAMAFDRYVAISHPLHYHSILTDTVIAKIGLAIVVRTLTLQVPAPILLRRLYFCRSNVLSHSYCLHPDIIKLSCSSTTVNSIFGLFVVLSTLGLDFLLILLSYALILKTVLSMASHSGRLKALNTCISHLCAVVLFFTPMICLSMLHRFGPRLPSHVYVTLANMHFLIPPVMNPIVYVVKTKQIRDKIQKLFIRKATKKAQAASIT
Method in brief: as §1

Measured: odorant receptor agonist call

CCC(C)c1nccnc1OC (centres undefined)
active: [3]
inactive: [1] | [2] | [4] | [5] | [6] | [7] | [8] | [9]

Cc1ccc(C(C)C)cc1
inactive: [1] | [2] | [4] | [5] | [6] | [7] | [8]

O=C([O-])CCCCCCCC(=O)[O-].[H+].[H+]
active: [10]
inactive: [1] | [2] | [4] | [11] | [5] | [6] | [7] | [8]

CCCCCC=CCCC=O
inactive: [1] | [2] | [4] | [5] | [7] | [8]
active: [6]

O=C(O)C1CCC1
inactive: [1] | [2] | [4] | [5] | [6] | [7] | [8]

CCCCCCCCS
inactive: [1] | [2] | [12] | [13] | [4] | [5] | [6] | [7] | [8] | [14]
